Laboratory results reported in the RNAGym collection of RNA variant scans (doi:10.1126/science.aae0568).
This sample holds only a part of the variants without activity.

B1: tRNA (parent)
chain: GUUCCGUUGGCGUAAUGGUAACGCGUCUCCCUCCUAAGGAGAAGACUGCGGGUUCGAGUCCCGUACGGAACG

Variants of: B1
Assay: yeast fitness relative to wild type (ratio to wild type); higher = fitter; tRNA-Arg(CCU), competitive growth, 37 C, YPD
Outline: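 Variants of the tRNA-Arg(CCU) gene, chemically synthesised with a 3% per-site mutation rate at 69 sites, were placed at the native genomic locus in Saccharomyces cerevisiae. The pooled strains were competed in YPD at 37°C for 24 hours in six parallel replicates. Gene amplicons from the start population and from each end population were read by 100-nucleotide paired-end sequencing. Darwinian fitness relative to wild type came from changes in genotype frequencies; genotypes needed ≥ 100 starting reads, and estimates < 0.5 were set to 0.5.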

Row | Variant | yeast fitness
1 | A40C G51A | 0.84
2 | G38C U47G U59C | ≤ 0.5
3 | A40G C60U | 0.674
4 | A40U A42G G63A | 0.511
5 | G41C A42C C49U | ≤ 0.5
6 | G39C C49U A65U | ≤ 0.5
7 | G41A C62A A70C | ≤ 0.5
8 | A40C U53C U59A C66U | ≤ 0.5
9 | G39A G68C | 0.806
10 | G39A G68A | 0.853
11 | G39A C46A A65U | 0.581
12 | G39A C60U C62A | 0.505
13 | A40G G48A G63A | 0.774
14 | G39C A40U A65C | ≤ 0.5
15 | G41A C60G C61U A65G | 0.644
16 | A40G A43U C49U C66U | ≤ 0.5
17 | G39A U47C | 1
18 | G41C A42C | 0.565
19 | G41C A42U | 0.79
20 | G39C G44A C62G | 0.589
21 | G41C A43U U64C | 0.959
22 | G39C C66U A69U | 0.551
23 | A40U C62U | 0.87
24 | A40C U59A | 0.801

Row | Variant | yeast fitness
25 | G39U A45G G50C U54A G67A | 0.673
26 | A40U G68A | 0.923
27 | G39A A42G G67C | ≤ 0.5
28 | A40C A42U U53C C61G | ≤ 0.5
29 | G39C U59A | 0.779
30 | G39C C55U | 0.572
31 | A40C A42C C49G | ≤ 0.5
32 | G39U G52A G67U | ≤ 0.5
33 | G41A A43G A70U | 0.659
34 | G39A C62U | 1.05
35 | G41A C62U A69U | 0.619
36 | A40G C49G | 0.655
37 | A40G A42U G67C | ≤ 0.5
38 | G38C G44A A65G | ≤ 0.5
39 | A40U C49U C61U A70G | ≤ 0.5
40 | G41C A43C C66A | 0.699
41 | A40G G67A A69C | 0.513
42 | G39A G48A | 0.94
43 | G39C G56C A57G | ≤ 0.5
44 | A40U G50A | 0.801
45 | A40U G50C | 0.726
46 | G41A C46G G50A C62A | 0.537
47 | G39U U53A C55U | 0.684
48 | A40U C60U | 0.832

Row | Variant | yeast fitness
49 | A40C U59G C60G | ≤ 0.5
50 | G41A A42G | 0.911
51 | G41A A42C | 0.726
52 | G39A A42G C66U | ≤ 0.5
53 | G41A C49U A70U | 0.708
54 | A40C C46U C55G A70U | 0.503
55 | A40U G67A A70C | 0.572
56 | G39C G58C | 0.83
57 | A40G G51A C55U | 0.556
58 | G41A C46G G48A U54C C55U A70C | 0.542
59 | A40U G44C U64C | 0.944
60 | G38C C49U U54A A65C | ≤ 0.5
61 | G41A C60G U64C A65G | ≤ 0.5
62 | G39C C46U G56A | 0.694
63 | A40G G50A | 0.944
64 | A40U A65G A70U | 0.591
65 | G39U A45G G51A | 0.527
66 | A40U U53A C61U | ≤ 0.5
67 | G39A A42U C49A | ≤ 0.5
68 | G39A A42G U59A | ≤ 0.5
69 | A40C A57G G67A | 0.554
70 | A40G C62U A65U | ≤ 0.5
71 | A40C G56C | 0.609
72 | A40C G56A | 0.883

Row | Variant | yeast fitness
73 | A40U A70C | 0.941
74 | A40U A70G | 0.934
75 | A40U A70U | 0.99
76 | A40U A43C U59C | 0.752
77 | G41A A43G | 0.81
78 | A40G C61G | 0.628
79 | A40G C61U | 0.741
80 | A40G A42G U59C | 0.618
81 | G39A G48C C61A | ≤ 0.5
82 | A40G G58A A69U | 1.04
83 | A40U G51C | 0.518
84 | G41A C60G G63A A65G | 0.529
85 | G41A A70U | 0.977
86 | G41A A70C | 0.901
87 | G38C G68A | 0.62
88 | A40U G52C | 0.608
89 | A40G A57U A65G | 0.531
90 | G38C G51A G58A | 0.517
91 | G41A U47A C49U U59C G67C A70U | 0.532
92 | A40U A45G C60A | ≤ 0.5
93 | A40C C60A | 0.654
94 | A40C G41C G68C | 0.542
95 | A40G C55U | 0.663
96 | G41C C49A A69U | 0.544

Row | Variant | yeast fitness
97 | G39A C60U | 0.81
98 | G38C C49G | 0.743
99 | G38U A40G C49U | ≤ 0.5
100 | A40U G48A U64G | 0.631
101 | A40G C55A C61U | ≤ 0.5
102 | A40G C49G U59G G67C | 0.706
103 | A40C A45G G63A | 0.518
104 | A40U C55A | 0.584
105 | G41C A57G | 0.883
106 | G41C A57U | 0.661
107 | G41C A69U A70G | 0.537
108 | G41C A69U A70U | 0.629
109 | A40G G48A A65C G67C | ≤ 0.5
110 | G41C A43C A45U C49G U53G A69C | ≤ 0.5
111 | G38C U47G C62U | 0.521
112 | G39C U47A A57C | ≤ 0.5
113 | G39A C62U A70U | 0.593
114 | G41C A45G G63A C66G G67C | ≤ 0.5
115 | G41A U47C | 0.931
116 | G41A G48C A57U A65U C66A | ≤ 0.5
117 | G39C A40G G48C | ≤ 0.5
118 | A40C A43G C61G C66U | 0.683
119 | G41A A45U G58U C60A | 0.583
120 | G38C G41C C61U | ≤ 0.5

Row | Variant | yeast fitness
121 | G39A G44A | 0.846
122 | G39A G67C | 0.825
123 | A40G A43G G67C | 0.725
124 | G39C C49G C66U | ≤ 0.5
125 | G38C C55A | 0.508
126 | A40G C66U | 0.792
127 | G39C U54G | 0.547
128 | A40U C61U | 0.783
129 | A40G G56A | 0.998
130 | A40C G48A C60G | 0.683
131 | A40G G68C | 0.709
132 | A40G G68A | 0.953
133 | A40G U53A | 0.654
134 | G39C G68U | 0.762
135 | A40C G44A | 0.913
136 | A40U A65C A69U | 0.699
137 | A40G G44A U47C | 0.571
138 | G39C A40G | 0.67
139 | G39C A40U | 0.73
140 | G39C G44C G52C | 0.623
141 | A40U U64C A70U | 0.727
142 | A40C C61U | 0.799
143 | A40C C61A | 0.716
144 | G39A G58C | 0.948

Row | Variant | yeast fitness
145 | A40C C55G A69U | ≤ 0.5
146 | G38C G56C | 0.516
147 | G39A G58A A69C | 0.592
148 | A40C G52C C66U G67A | ≤ 0.5
149 | G41A A45U U47A C62U A69U | ≤ 0.5
150 | G38C C62U | 0.687
151 | A40C C49G A65G | 0.584
152 | G39C A43U U53C | 0.606
153 | G39C G50C C61G | ≤ 0.5
154 | A40C A42C G68C | 0.569
155 | G41C C49A | 0.572
156 | A40C C62G | 0.66
157 | A40C C62A | 0.651
158 | A40G C61U G68A | ≤ 0.5
159 | G41C A43G U54A C66U | ≤ 0.5
160 | G39C U59C U64C A70C | ≤ 0.5
161 | G39A C46U G67A | 0.575
162 | G39A A45C A65U C66U | ≤ 0.5
163 | A40G C62A | 0.641
164 | A40G C62U | 0.715
165 | A40C A57C C61A | ≤ 0.5
166 | A40C C49A | 0.668
167 | G41A A57U C60A G68C | ≤ 0.5
